In the library only some 2.5% were active in any assay of this set; here they are far more common.
FGF22 binding – binders of human FGF22 protein, primary screen, FGF22 synaptogenesis inhibitor project, biophysical, thermal shift, single point; Fibroblast growth factor 22 (Homo sapiens), Q9HCT0; recombinant FGF22 thermal shift, SYPRO orange fluorescence; percent of sucrose octasulfate shift, DMSO zero; activity (Tm shift, normalised), % at 9.99 µM; actives 1.5% (n = 340,000); AID 651658, 2012;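 active = mean Tm shift, scaled 0 neutral to 100 positive control, at about 1.3% or above, every replicate too, limit read from the data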
SIRT5 inh – SIRT5 desuccinylase inhibitors, primary screen, biochemical, fluorescence imaging, single point, set 5. Purified SirT5, succinyl-peptide AMC, trypsin-coupled fluorescence. inhibition, % at 15 µM. actives 1.1% (n = 330,000); in the data active = inhibition above about 15%
S100A4 MyoIIA – inhibitors of S100A4-myosin IIA peptide binding, primary screen, biochemical, fluorescence polarization, TAMRA-MyoIIA peptide. inhibition, % at 10.7 µM. Protein S100-A4 (Homo sapiens), P26447. actives 0.14% (n = 360,000);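 active = mean inhibition of at least 70% across replicates, with every replicate also reaching that level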
Target sequence (P26447 whole entry, looked up): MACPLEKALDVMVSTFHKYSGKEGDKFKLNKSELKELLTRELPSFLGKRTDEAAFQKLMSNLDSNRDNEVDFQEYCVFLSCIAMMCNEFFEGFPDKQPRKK
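Compound dosing: one dose per compound; test system: human S100A4 monomer with TAMRA-labelled myosin IIA peptide; probe or stimulus: TAMRA-labelled myosin IIA heavy-chain peptide probe, 5 nM; medium: HEPES buffer with Ca2+, pH 7.2; schedule: 5 min incubation before reading; benchmarks: neutral control DMSO, positive control TFP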
miR122 inh – miR-122 Renilla sensor signal increase in Huh7, primary screen, miR-122 inhibitor project, cell-based, single point, plate reader | Huh7 miR-122 Renilla luciferase sensor, 48 h; neutral wells = 0, positive control = 100 | activation (reporter increase), % at 12.5 µM | actives 0.3% (n = 340,000) | AID 602342, 2012;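 active = mean replicate activation score at least 90 and every replicate individually at or above 90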;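 note: higher luciferase means less miR-122 activity so hits act as miR-122 inhibitors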
E-selectin induc – E-selectin induction in HUVECs, primary screen, imaging, HUVEC, immunofluorescence imaging, single point; normalized: neutral wells 0, TNF-alpha wells 100; actives 0.37% (n = 260,000); activation, % at 7.58 µM; AID 686992, 2013;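 active = mean E-selectin-positive cell signal at least 10% of the positive control, reached in at least 60% of replicates, without over 20% cell loss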
Target sequence (P16581 whole entry, looked up): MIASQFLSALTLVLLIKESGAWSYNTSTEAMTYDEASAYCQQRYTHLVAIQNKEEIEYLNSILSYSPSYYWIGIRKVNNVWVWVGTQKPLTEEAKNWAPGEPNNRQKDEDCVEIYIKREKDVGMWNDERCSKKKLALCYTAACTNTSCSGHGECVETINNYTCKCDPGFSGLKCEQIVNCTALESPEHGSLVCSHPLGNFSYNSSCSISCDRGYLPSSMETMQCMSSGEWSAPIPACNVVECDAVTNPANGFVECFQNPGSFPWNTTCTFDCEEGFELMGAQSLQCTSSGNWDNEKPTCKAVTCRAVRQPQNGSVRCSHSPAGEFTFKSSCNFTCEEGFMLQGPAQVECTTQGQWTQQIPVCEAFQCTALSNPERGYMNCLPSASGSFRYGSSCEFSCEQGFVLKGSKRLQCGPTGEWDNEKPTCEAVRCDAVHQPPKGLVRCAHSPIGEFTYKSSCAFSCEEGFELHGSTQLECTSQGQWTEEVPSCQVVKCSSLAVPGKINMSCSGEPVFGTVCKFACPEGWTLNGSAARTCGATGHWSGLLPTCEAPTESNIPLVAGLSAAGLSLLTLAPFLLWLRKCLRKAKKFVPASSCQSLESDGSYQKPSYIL
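material = human umbilical vein endothelial cells (HUVEC), E-selectin induction | quantity = 3,000 cells/well | medium = EGM-2 growth medium on 0.1% gelatin-coated wells | technique = immunofluorescence imaging | read-out basis = % PE-positive cells | control set = TNF-alpha positive control, DMSO neutral control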
Numbers stand for hits; 0 = inactive; ? = inconclusive; - = no result shown; ! = a repeat was not active.

SMILES | FGF22 binding | SIRT5 inh | S100A4 MyoIIA | miR122 inh | E-selectin induc
C[C@@H]1CN([C@H](C)CO)C(=O)c2cc(C#CC3CCCCC3)cnc2O[C@H]1CN(C)S(=O)(=O)c1cccc(F)c1 | 0 | 0 | 0 | 0 | 0
O=C(O)COc1ccc(Cl)cc1C1CCCCC1 | 43.4 | 0 | 0 | 0 | 0
C[C@H]1CN([C@@H](C)CO)C(=O)c2cccc(NS(=O)(=O)c3cccs3)c2O[C@@H]1CN(C)Cc1ccc(C(=O)Nc2ccccc2N)cc1 | 0 | 0 | 0 | - | 392.0
Cc1cccc(Nc2nnc(SCC(=O)c3c(N)n(C4CC4)c(=O)[nH]c3=O)s2)c1 | 0 | 16.0 | 0 | - | -
Cc1ccc(S(=O)(=O)Nc2ccc3c(c2)C(=O)N([C@H](C)CO)C[C@@H](C)[C@H](CN(C)Cc2ccc(Cl)c(Cl)c2)OCCCC[C@H](C)O3)cc1 | - | 19 | 0 | 0 | -
CCCNC(=O)N1C[C@H](O)COC[C@@H]2O[C@H](CC(=O)NCCCN3CCOCC3)CC[C@H]21 | 0 | 0 | 0 | 0 | 0
Cc1cc(C)c(C)c(S(=O)(=O)Nc2ccc(C(=O)N3CCCC3)cc2)c1C | 0 | 0 | 0 | 135.1 | -
CNC[C@H]1Oc2ccc(NC(=O)Cc3cn(C)c4ccccc34)cc2C(=O)N([C@H](C)CO)C[C@@H]1C | 0 | 0 | 0 | 0 | 0
CCC(=O)N1C[C@H](C)[C@@H](OC)CN(C)C(=O)c2cc(NC(=O)c3ccccc3)ccc2OC[C@@H]1C | 0 | 0 | 0 | 0 | 0
O=C1C[C@@](C(=O)NCCN2CCOCC2)(c2ccc([N+](=O)[O-])cc2)[C@@H](c2ccc(CO)cc2I)N1CC12CC3CC(CC(C3)C1)C2 | 0 | 0 | 0 | - | -
Cc1cc(C)c(C(=O)CN2C(=O)NC3(CCC(C)CC3)C2=O)cc1C (stereo not given) | 0 | 0 | 0 | 0 | 0
O=C(NCC[C@@H]1CC[C@H](NS(=O)(=O)c2ccc(Cl)cc2)[C@H](CO)O1)Nc1ccc(F)cc1 | - | 0 | - | - | 0
CCCN(CCC)CCCNC(=O)C1c2cc(OC)c(OC)cc2C(=O)N(C)C1c1cccs1 (stereo not given) | - | - | - | 0 | -
COc1cccc(CNC(=O)c2cc3c(c(-c4cccc(-c5ccncc5)c4)n2)[C@H](CCO)N([S@@](=O)C(C)(C)C)C3)c1 | 0 | 0 | 0 | - | 0
O=C(COC(=O)c1ccc(Br)o1)Nc1ncc([N+](=O)[O-])s1 | 0 | 16.2 | 0 | - | 0
O=C(O)Cn1cc(C(=O)C(F)(F)F)c2ccccc21 | 0 | 0 | 0 | 0 | 49
CCOC(=O)C(=O)Cc1cccnn1 | 42.9 | - | 0 | 0 | 0
O=C(O)C1C2CCC(C2)C1C(=O)NCCc1ccc(F)cc1 (stereo not given) | 0 | 17.5 | 0 | 0 | 0
COc1ccc2c3c(n(C)c2c1)[C@H](CO)N(Cc1ccccc1Cl)CC31CCN(C(=O)CC2CC2)CC1 | 0 | 0 | 0 | - | 0
CCOc1ccc(/C=N/Nc2nc(N3CCCC3)nc(N3CCCC3)n2)cc1OC | 0 | 0 | 0 | 0 | -
CN1C(=O)c2cc(NC(=O)c3cccc(F)c3)ccc2OC[C@H]2O[C@H](CC(=O)NCC3CC3)CC[C@@H]21 | 0 | 0 | 0 | - | 0
COc1ccc(NC(=O)CCSc2nnnn2C)cc1 | 0 | 18 | 0 | 0 | 0
Cn1c(=O)c2nc(-c3ccccc3)c(-c3ccccc3)nc2n(C)c1=O | 0 | 0 | 0 | - | 0
Cc1ccc(NCc2n[nH]c(=S)n2-c2ccccc2)cc1 | 0 | 0 | 0 | - | 30
O=C(C[C@H]1C[C@@H]2c3cc(NS(=O)(=O)c4ccc(F)cc4)ccc3O[C@@H]2[C@H](CO)O1)NCc1ccc(-c2ccccc2)cc1 | - | ? | 0 | 0 | 0
SMILES | FGF22 binding | SIRT5 inh | S100A4 MyoIIA | miR122 inh | E-selectin induc
C[C@H]1CN([C@@H](C)CO)S(=O)(=O)c2ccc(C#CC3CCCC3)cc2O[C@@H]1CN(C)Cc1cccnc1 | 0 | 16.6 | 0 | 0 | 0
O=C(NCC(F)(F)F)[C@@H]1[C@@H](CO)[C@@H]2Cn3c(cccc3=O)[C@H]1N2CC1CC1 | 0 | 0 | 0 | 0 | 0
CC(C)(C)c1ccc(S(=O)(=O)NC(=O)C2(C)CCN2C(=O)C2CCCCC2)cc1 (stereo not given) | 0 | 19 | 0 | 0 | 0
Cc1ccc(C(=O)N/C(=C\c2cn(S(=O)(=O)N(C)C)c3ccccc23)C(=O)NCCCn2ccnc2)cc1 | 0 | 0 | 0 | 0 | -
Cc1cc(C)cc(NC2=C(N)C(=O)c3ccccc3C2=O)c1 | - | 16 | 0 | 0 | -
CC(C)(C)C(=O)Nc1sc2c(c1C#N)CCC2 | 0 | 0 | 0 | - | -
C[C@H]1CN([C@@H](C)CO)C(=O)c2cc(NS(=O)(=O)c3ccc(F)cc3)ccc2O[C@@H]1CN(C)Cc1ccc(-c2ccccc2)cc1 | 0 | 15.4 | 0 | 0 | 0
Cc1ccc(S(=O)(=O)N(C)c2ccc(C)c([N+](=O)[O-])c2)cc1 | 43.4 | 0 | 0 | - | 0
COCC#Cc1cnc2c(c1)C(=O)N([C@@H](C)CO)C[C@H](C)[C@@H](CN(C)Cc1ccc(-c3ccccc3)cc1)O2 | 0 | 0 | - | - | 0
S=C1NCN(Cc2ccco2)CN1CCc1ccccc1 | 0 | 0 | 0 | - | -
Cc1noc(C)c1NC(=O)Nc1ccc2c(c1)C(=O)N([C@@H](C)CO)C[C@H](C)[C@H](CN(C)S(C)(=O)=O)O2 | 0 | 0 | 0 | 0 | 0
Cc1ccc(S(=O)(=O)Nc2ccc3c(c2)C(=O)N([C@H](C)CO)C[C@@H](C)[C@@H](CN(C)C(=O)CCC(F)(F)F)OCCCC[C@H](C)O3)cc1 | - | 0 | 0 | 0 | -
COC(=O)C[C@H]1CC[C@@H]2[C@H](COc3ccc(NC(=O)c4cc(F)cc(F)c4)cc3C(=O)N2C)O1 | 0 | - | - | 0 | 0
O=[N+]([O-])c1cccc(S(=O)(=O)Nc2nc3ccccc3nc2Nc2cccc(S(=O)(=O)N3CCCCC3)c2)c1 | 0 | 25 | 0 | - | 0
C/C=C/c1ccccc1[C@H]1[C@@H](CO)N(C(=O)Nc2ccccc2)[C@H]1C#N | 0 | 0 | 0 | - | 0
C[C@@H]1CN([C@H](C)CO)C(=O)c2cc(NS(=O)(=O)c3cn(C)cn3)ccc2O[C@@H]1CN(C)C(=O)Nc1ccc(F)cc1 | - | - | - | 0 | 0
COc1ccc(S(=O)(=O)Nc2ccc3c(c2)CC(=O)N([C@H](C)CO)C[C@@H](C)[C@@H](CN(C)Cc2ccc(Oc4ccccc4)cc2)O3)cc1 | 0 | 16 | 0 | 0 | 0
CC(C)(C)C1CCC(=NNc2nc3ccccc3[nH]2)CC1 (stereo not given) | - | 19.0 | 0 | 0 | 0
C/C(=N\NC(=O)c1ccc([N+](=O)[O-])cc1)c1cccc([N+](=O)[O-])c1 | 0 | 0 | 0 | 0 | -
COCCNC(=S)N(Cc1cc2cc(C)ccc2n2nnnc12)C1CCCC1 | 43 | 0 | 0 | 0 | -
COc1ccc(NS(=O)(=O)c2cc(Cl)ccc2Cl)cc1S(=O)(=O)N1CCCCC1 | 0 | 0 | 0 | - | -
